Test results reported in ChEMBL document CHEMBL1687738, “Effect of Candida glabrata FKS1 and FKS2 mutations on echinocandin sensitivity and kinetics of 1,3-beta-D-glucan synthase: implication for the existing susceptibility breakpoint” (Antimicrob Agents Chemother, 2009).
Converted amounts (≈) assume the structure as drawn. Starred links: 1 amine or outer side, 2 acyl side, 3 side chain; linkers in the order of their positions; H or OH if unused. Positions of bridges follow the written chain, without caps; N, C: chain ends. Non-standard residues stand in square brackets, D forms with d. Residues, ends and D or L forms follow the SMILES beside them. *: point of attachment. pTerphenylCO(4''-OnC5H11) = CCCCCOc1ccc(-c2ccc(-c3ccc(C(=O)*)cc3)cc2)cc1; Orn(4R-OH,5R-OH) = O=C([C@H](C[C@@H](O)[C@@H](O)N[*:3])N[*:1])[*:2]; hTyr(3S-OH,4S-OH) = N[C@H](C(=O)O)[C@H](O)[C@@H](O)c1ccc(O)cc1; Pro(3S-OH,4S-Me) = C[C@H]1CN[C@H](C(=O)O)[C@H]1O; Hyp = O=C(O)[C@@H]1C[C@@H](O)CN1

Columns and labels:
[1] = tested on: Nakaseomyces glabratus; test: Antifungal activity against Candida glabrata ATCC 90030 expressing wild type Fks1p and Fks2p by CLSI method; assay type: functional
Summary of the method: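 Broth microdilution MIC per CLSI M27-A3 in RPMI 1640 medium, also run in RPMI 1640 with 50% serum. Wild-type control strain. Caspofungin and micafungin dissolved in sterile distilled water and anidulafungin in 100% DMSO; stock solutions stored at −86°C. Geometric means used to compare MICs.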

[2] = tested on: Nakaseomyces glabratus; test: Antifungal activity against Candida glabrata isolate 3168 expressing wild type Fks1p and Fks2p by CLSI method; assay type: functional
Summary of the method: (§1)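 Broth microdilution MIC per CLSI M27-A3 in RPMI 1640 medium without serum. Caspofungin and micafungin stocks in sterile water; anidulafungin stock in 100% DMSO; stocks kept at −86°C.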

[3] = tested on: Nakaseomyces glabratus; test: Antifungal activity against Candida glabrata isolate 21900 expressing Fks1p D632G mutant and wild type Fks2p by CLSI method; assay type: functional
[4] = tested on: Nakaseomyces glabratus; test: Antifungal activity against Candida glabrata isolate 42971 expressing Fks1p D632Y mutant and Fks2p R1377STOP mutant by CLSI method; assay type: functional; summary of the method: as §1
[5] = tested on: Nakaseomyces glabratus; test: Antifungal activity against Candida glabrata isolate 31498 expressing wild type Fks1p and Fks2p F659 deletion mutant by CLSI method; assay type: functional; summary of the method: as §1
[6] = tested on: Nakaseomyces glabratus; test: Antifungal activity against Candida glabrata isolate 3830 expressing wild type Fks1p and Fks2p S663P mutant by CLSI method; assay type: functional; summary of the method: as §1
[7] = tested on: Nakaseomyces glabratus; test: Antifungal activity against Candida glabrata isolate 5416 expressing wild type Fks1p and Fks2p W1375L mutant by CLSI method; assay type: functional; summary of the method: as §1
[8] = tested on: Nakaseomyces glabratus; test: Antifungal activity against Candida glabrata ATCC 90030 expressing wild type Fks1p and Fks2p by CLSI method in presence of 50% human serum; assay type: functional
Summary of the method: (§2)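 Broth microdilution MIC per CLSI M27-A3 in RPMI 1640 supplemented with 50% serum. Caspofungin and micafungin stocks in sterile water; anidulafungin stock in 100% DMSO; stocks kept at −86°C.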

[9] = tested on: Nakaseomyces glabratus; test: Antifungal activity against Candida glabrata isolate 218 expressing wild type Fks1p and Fks2p by CLSI method in presence of 50% human serum; assay type: functional; summary of the method: as §2
[10] = tested on: Nakaseomyces glabratus; test: Antifungal activity against Candida glabrata isolate 3168 expressing wild type Fks1p and Fks2p by CLSI method in presence of 50% human serum; assay type: functional; summary of the method: as §2
[11] = tested on: Nakaseomyces glabratus; test: Antifungal activity against Candida glabrata isolate 42997 expressing Fks1p F625S mutant and wild type Fks2p by CLSI method in presence of 50% human serum; assay type: functional; summary of the method: as §2
[12] = tested on: Nakaseomyces glabratus; test: Antifungal activity against Candida glabrata isolate 5847 expressing Fks1p S629P mutant and wild type Fks2p by CLSI method in presence of 50% human serum; assay type: functional; summary of the method: as §2
[13] = tested on: Nakaseomyces glabratus; test: Antifungal activity against Candida glabrata isolate 21900 expressing Fks1p D632G mutant and wild type Fks2p by CLSI method in presence of 50% human serum; assay type: functional; summary of the method: as §2
[14] = tested on: Nakaseomyces glabratus; test: Antifungal activity against Candida glabrata isolate 3169 expressing Fks1p D632E mutant and wild type Fks2p by CLSI method in presence of 50% human serum; assay type: functional; summary of the method: as §2
[15] = tested on: Nakaseomyces glabratus; test: Antifungal activity against Candida glabrata isolate 31498 expressing wild type Fks1p and Fks2p F659 deletion mutant by CLSI method in presence of 50% human serum; assay type: functional; summary of the method: as §2
[16] = tested on: Nakaseomyces glabratus; test: Antifungal activity against Candida glabrata isolate 234 expressing wild type Fks1p and Fks2p F659V mutant by CLSI method in presence of 50% human serum; assay type: functional; summary of the method: as §2
[17] = tested on: Nakaseomyces glabratus; test: Antifungal activity against Candida glabrata isolate 41026 expressing wild type Fks1p and Fks2p F659S mutant by CLSI method in presence of 50% human serum; assay type: functional; summary of the method: as §2
[18] = tested on: Nakaseomyces glabratus; test: Antifungal activity against Candida glabrata isolate 3830 expressing wild type Fks1p and Fks2p S663P mutant by CLSI method in presence of 50% human serum; assay type: functional; summary of the method: as §2
[19] = tested on: Nakaseomyces glabratus; test: Antifungal activity against Candida glabrata isolate 41400 expressing wild type Fks1p and Fks2p D666G mutant by CLSI method in presence of 50% human serum; assay type: functional; summary of the method: as §2
[20] = tested on: Nakaseomyces glabratus; test: Antifungal activity against Candida glabrata isolate 42031 expressing wild type Fks1p and Fks2p D666E mutant by CLSI method in presence of 50% human serum; assay type: functional; summary of the method: as §2
[21] = tested on: Nakaseomyces glabratus; test: Antifungal activity against Candida glabrata isolate 51916 expressing wild type Fks1p and Fks2p P667T mutant by CLSI method in presence of 50% human serum; assay type: functional; summary of the method: as §2
[22] = tested on: Nakaseomyces glabratus; test: Antifungal activity against Candida glabrata isolate 5416 expressing wild type Fks1p and Fks2p W1375L mutant by CLSI method in presence of 50% human serum; assay type: functional; summary of the method: as §2
[23] = Inhibition of Candida glabrata isolate 218 wild type 1,3-beta-D-glucan synthase; set-up: species or system Nakaseomyces glabratus
Summary of the method: (§3)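 Cells grown in YPD broth at 35°C with vigorous shaking to early stationary phase. Membrane protein extracted and glucan synthase partially purified by product entrapment. Filtration polymerization assay measured [3H]glucose incorporation into product, started by adding enzyme. Echinocandin serial dilutions spanned 0.01–10,000 ng/ml, with 1% DMSO controls for anidulafungin. IC50 from variable-slope sigmoidal fit.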

[24] = target: 1,3-beta-glucan synthase component FKS1 (Candida glabrata, UniProt E2GKZ4, S629P); test: Inhibition of Candida glabrata isolate 5847 1,3-beta-D-glucan synthase Fks1p S629P mutant/wild type Fks2p; set-up: species or system Nakaseomyces glabratus; summary of the method: as §3
[25] = target: 1,3-beta-glucan synthase component FKS1 (Candida glabrata, UniProt E2GKZ4, D632G); test: Inhibition of Candida glabrata isolate 21900 1,3-beta-D-glucan synthase Fks1p D632G mutant/wild type Fks2p; set-up: species or system Nakaseomyces glabratus; summary of the method: as §3
[26] = Inhibition of Candida glabrata isolate 42971 1,3-beta-D-glucan synthase Fks1p D632Y mutant/Fks2p R1377STOP mutant; set-up: species or system Nakaseomyces glabratus; summary of the method: as §3
[27] = Inhibition of Candida glabrata isolate 31498 1,3-beta-D-glucan synthase wild type Fks1p/Fks2p F659 deletion mutant; set-up: species or system Nakaseomyces glabratus; summary of the method: as §3
[28] = target: 1,3-beta-glucan synthase (Candida glabrata, UniProt F5BCZ9, F659S); test: Inhibition of Candida glabrata isolate 41026 1,3-beta-D-glucan synthase wild type Fks1p/Fks2p F659S mutant; set-up: species or system Nakaseomyces glabratus; summary of the method: as §3
[29] = target: 1,3-beta-glucan synthase (Candida glabrata, UniProt F5BCZ9, S663P); test: Inhibition of Candida glabrata isolate 3830 1,3-beta-D-glucan synthase wild type Fks1p/Fks2p S663P mutant; set-up: species or system Nakaseomyces glabratus; summary of the method: as §3
[30] = target: 1,3-beta-glucan synthase (Candida glabrata, UniProt F5BCZ9, D666G); test: Inhibition of Candida glabrata isolate 41400 1,3-beta-D-glucan synthase wild type Fks1p/Fks2p D666G mutant; set-up: species or system Nakaseomyces glabratus; summary of the method: as §3
[31] = target: 1,3-beta-glucan synthase (Candida glabrata, UniProt F5BCZ9, D666E); test: Inhibition of Candida glabrata isolate 42031 1,3-beta-D-glucan synthase wild type Fks1p/Fks2p D666E mutant; set-up: species or system Nakaseomyces glabratus; summary of the method: as §3
[32] = target: 1,3-beta-glucan synthase (Candida glabrata, UniProt F5BCZ9, P667T); test: Inhibition of Candida glabrata isolate 51916 1,3-beta-D-glucan synthase wild type Fks1p/Fks2p P667T mutant; set-up: species or system Nakaseomyces glabratus; summary of the method: as §3
[33] = tested on: Nakaseomyces glabratus; test: Ratio of IC50 for Candida glabrata wild type 1,3-beta-glucan synthase to IC50 for Candida glabrata 1,3-beta-glucan synthase mutant

Sequence of 1,3-beta-glucan synthase (Candida glabrata, UniProt F5BCZ9, S663P) (F5BCZ9 entry or part of it S663P): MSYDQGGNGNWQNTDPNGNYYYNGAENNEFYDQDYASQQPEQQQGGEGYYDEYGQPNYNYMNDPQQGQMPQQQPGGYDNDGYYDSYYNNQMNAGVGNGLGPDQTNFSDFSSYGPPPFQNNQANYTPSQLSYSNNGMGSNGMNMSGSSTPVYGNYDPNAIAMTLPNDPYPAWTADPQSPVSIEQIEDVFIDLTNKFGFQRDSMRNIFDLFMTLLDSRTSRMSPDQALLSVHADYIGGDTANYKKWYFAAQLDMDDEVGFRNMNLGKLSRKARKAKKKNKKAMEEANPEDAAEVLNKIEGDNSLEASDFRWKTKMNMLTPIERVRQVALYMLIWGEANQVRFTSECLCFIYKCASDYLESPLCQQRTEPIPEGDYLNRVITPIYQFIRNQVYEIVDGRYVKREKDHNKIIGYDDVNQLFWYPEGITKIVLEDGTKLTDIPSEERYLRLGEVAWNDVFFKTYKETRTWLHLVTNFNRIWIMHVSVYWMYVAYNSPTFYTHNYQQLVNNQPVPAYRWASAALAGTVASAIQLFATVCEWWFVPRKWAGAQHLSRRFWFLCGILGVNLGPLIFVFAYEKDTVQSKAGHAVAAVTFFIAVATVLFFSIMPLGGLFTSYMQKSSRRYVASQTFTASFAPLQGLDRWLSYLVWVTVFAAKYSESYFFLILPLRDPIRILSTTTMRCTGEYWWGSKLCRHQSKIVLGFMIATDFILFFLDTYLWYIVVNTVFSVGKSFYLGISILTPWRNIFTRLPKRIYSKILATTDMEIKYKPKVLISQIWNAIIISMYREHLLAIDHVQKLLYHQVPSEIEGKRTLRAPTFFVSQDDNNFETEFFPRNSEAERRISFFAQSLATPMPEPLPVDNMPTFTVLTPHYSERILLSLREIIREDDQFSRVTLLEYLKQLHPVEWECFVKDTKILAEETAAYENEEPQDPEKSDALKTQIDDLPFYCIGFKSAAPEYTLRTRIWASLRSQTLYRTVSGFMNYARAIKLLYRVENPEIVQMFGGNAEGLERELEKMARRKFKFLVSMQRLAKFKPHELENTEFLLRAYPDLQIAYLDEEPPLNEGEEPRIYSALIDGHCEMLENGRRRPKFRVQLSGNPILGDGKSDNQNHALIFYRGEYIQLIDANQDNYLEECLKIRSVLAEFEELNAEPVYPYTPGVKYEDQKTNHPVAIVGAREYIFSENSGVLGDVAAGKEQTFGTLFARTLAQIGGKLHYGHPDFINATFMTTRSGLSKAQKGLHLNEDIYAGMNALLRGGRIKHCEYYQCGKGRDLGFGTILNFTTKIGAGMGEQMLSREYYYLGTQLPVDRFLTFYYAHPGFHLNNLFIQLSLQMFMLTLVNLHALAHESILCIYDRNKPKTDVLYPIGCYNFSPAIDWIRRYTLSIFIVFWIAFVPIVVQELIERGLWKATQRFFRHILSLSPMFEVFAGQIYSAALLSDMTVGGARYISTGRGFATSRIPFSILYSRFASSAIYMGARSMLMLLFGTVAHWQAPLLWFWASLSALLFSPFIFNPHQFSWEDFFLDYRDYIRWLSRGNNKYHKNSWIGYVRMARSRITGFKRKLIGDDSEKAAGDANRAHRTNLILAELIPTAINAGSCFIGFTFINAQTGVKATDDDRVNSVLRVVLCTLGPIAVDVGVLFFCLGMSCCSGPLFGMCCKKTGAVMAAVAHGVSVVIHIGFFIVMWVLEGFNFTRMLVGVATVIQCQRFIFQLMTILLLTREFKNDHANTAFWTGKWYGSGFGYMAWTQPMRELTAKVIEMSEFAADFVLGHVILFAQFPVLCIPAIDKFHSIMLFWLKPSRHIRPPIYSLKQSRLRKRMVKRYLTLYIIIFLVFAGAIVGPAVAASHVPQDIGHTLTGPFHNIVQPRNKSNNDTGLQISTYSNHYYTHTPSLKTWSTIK
Sequence of 1,3-beta-glucan synthase component FKS1 (Candida glabrata, UniProt E2GKZ4, D632G) (E2GKZ4 entry or part of it D632G): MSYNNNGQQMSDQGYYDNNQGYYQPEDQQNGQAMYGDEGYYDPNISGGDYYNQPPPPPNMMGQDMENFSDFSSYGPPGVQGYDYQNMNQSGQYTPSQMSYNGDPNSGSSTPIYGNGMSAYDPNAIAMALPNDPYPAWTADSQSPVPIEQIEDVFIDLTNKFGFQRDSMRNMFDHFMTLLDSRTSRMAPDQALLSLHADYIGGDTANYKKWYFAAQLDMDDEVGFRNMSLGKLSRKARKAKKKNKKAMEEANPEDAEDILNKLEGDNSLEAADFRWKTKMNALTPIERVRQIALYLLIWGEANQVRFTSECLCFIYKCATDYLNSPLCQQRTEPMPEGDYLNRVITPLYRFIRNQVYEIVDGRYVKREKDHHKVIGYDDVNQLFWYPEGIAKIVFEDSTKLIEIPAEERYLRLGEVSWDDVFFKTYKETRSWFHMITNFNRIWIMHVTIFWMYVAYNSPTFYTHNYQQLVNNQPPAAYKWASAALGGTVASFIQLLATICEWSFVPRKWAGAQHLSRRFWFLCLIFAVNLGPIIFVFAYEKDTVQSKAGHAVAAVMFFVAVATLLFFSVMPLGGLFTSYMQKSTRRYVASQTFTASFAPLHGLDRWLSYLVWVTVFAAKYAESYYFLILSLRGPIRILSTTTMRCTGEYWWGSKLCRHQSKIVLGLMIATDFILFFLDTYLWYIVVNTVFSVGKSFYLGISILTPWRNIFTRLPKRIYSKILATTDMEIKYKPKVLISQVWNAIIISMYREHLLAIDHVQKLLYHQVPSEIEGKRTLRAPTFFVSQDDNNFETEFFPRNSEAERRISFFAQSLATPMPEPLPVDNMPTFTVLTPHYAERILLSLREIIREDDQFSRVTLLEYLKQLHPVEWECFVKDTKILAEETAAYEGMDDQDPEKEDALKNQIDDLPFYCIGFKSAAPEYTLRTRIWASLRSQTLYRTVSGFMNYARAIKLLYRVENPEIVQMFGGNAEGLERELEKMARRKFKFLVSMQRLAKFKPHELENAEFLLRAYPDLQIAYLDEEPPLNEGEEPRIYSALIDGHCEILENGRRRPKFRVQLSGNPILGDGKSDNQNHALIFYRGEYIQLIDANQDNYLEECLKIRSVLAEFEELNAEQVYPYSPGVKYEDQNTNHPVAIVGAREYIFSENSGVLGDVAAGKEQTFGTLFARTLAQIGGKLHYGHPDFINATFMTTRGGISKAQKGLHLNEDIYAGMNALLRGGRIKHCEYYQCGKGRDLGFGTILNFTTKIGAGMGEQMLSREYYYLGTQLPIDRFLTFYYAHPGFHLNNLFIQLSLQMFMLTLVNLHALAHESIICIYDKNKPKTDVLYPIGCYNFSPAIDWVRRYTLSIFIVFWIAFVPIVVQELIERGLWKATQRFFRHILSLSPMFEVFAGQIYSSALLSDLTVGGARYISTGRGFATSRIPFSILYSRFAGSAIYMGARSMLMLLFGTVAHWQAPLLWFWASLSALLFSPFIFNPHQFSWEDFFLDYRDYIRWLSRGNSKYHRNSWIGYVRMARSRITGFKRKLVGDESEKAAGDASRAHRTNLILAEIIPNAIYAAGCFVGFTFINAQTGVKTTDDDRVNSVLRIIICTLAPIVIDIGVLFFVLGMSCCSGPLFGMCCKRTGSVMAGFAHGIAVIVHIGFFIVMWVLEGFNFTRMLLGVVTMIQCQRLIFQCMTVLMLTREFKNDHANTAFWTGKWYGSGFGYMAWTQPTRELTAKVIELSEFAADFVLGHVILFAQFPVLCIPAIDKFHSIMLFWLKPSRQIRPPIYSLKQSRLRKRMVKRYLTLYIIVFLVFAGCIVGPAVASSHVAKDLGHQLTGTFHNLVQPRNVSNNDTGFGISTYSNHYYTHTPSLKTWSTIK

SMILES: CCCCCOc1ccc(-c2ccc(-c3ccc(C(=O)N[C@H]4C[C@@H](O)[C@@H](O)NC(=O)[C@@H]5[C@@H](O)[C@@H](C)CN5C(=O)[C@H]([C@@H](C)O)NC(=O)[C@H]([C@H](O)[C@@H](O)c5ccc(O)cc5)NC(=O)[C@@H]5C[C@@H](O)CN5C(=O)[C@H]([C@@H](C)O)NC4=O)cc3)cc2)cc1 [ANIDULAFUNGIN] ({pTerphenylCO(4''-OnC5H11)}-[Orn(4R-OH,5R-OH)]T[Hyp][hTyr(3S-OH,4S-OH)]T[Pro(3S-OH,4S-Me)]; lactam 1-C)
- MIC [1]: 0.06 µg/mL (≈ 0.0526 µM)
- MIC [2]: 0.03 µg/mL (≈ 0.0263 µM)
- MIC [3]: 1 µg/mL (≈ 0.877 µM)
- MIC [4]: 4 µg/mL (≈ 3.51 µM)
- MIC [5]: 2 µg/mL (≈ 1.75 µM)
- MIC [6]: 1 µg/mL (≈ 0.877 µM)
- MIC [7]: 0.25 µg/mL (≈ 0.219 µM)
- MIC [8]: 0.5 µg/mL
- MIC [9]: 0.5 µg/mL
- MIC [10]: 0.5 µg/mL
- MIC [11]: 8 µg/mL
- MIC [12]: 8 µg/mL
- MIC [13]: 8 µg/mL
- MIC [14]: 8 µg/mL
- MIC [15]: 8 µg/mL
- MIC [16]: 8 µg/mL
- MIC [17]: 16 µg/mL
- MIC [18]: 8 µg/mL
- MIC [19]: 8 µg/mL
- MIC [20]: 4 µg/mL
- MIC [21]: 8 µg/mL
- MIC [22]: 4 µg/mL
- IC50 [23]: 0.00125 µg/mL (≈ 0.0011 µM)
- IC50 [24]: 3380 nM
- IC50 [25]: 89.3 nM
- IC50 [26]: 2.5435 µg/mL (≈ 2.23 µM)
- IC50 [27]: 0.16 µg/mL (≈ 0.14 µM)
- IC50 [28]: 753 nM
- IC50 [29]: 3510 nM
- IC50 [30]: 154 nM
- IC50 [31]: 112 nM
- IC50 [32]: 87.3 nM
- Ratio IC50 [33]: 54
